From the RNAGym collection of RNA variant scans (doi:10.1002/anie.201605470)

B1: Osa-1-4 twister ribozyme (parent)
chain: CCGCCUAACACUGCCAAUGCCGGUCCCAAGCCCGGAUAAAAGUGGAGGGGGCGG

Variants of: B1
Assay: self-cleavage, relative activity (ratio to wild type); higher = more cleavage; co-transcriptional
Method in brief: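 The 48 positions downstream of the cleavage site in a DNA template for a 54-nucleotide Oryza sativa twister ribozyme carried 97 % wild-type base and 1 % of each other base. After in vitro transcription (2 h, 37 °C) with co-transcriptional self-cleavage, the RNA was reverse-transcribed with a template-switching oligonucleotide, PCR-amplified and deep-sequenced. Relative activity is the fraction cleaved, judged by reads with or without upstream sequence and normalised to wild type.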

Variant | self-cleavage
CCGCCUAACACUGCCAAUGGCGGUCCCAAGCCCGGAUAAAAGUGGAGGGGUCGG | 0.06
CCGCCUAACACUGCCAAUGGCGGUCCCAAGCCCGGAUAAAAGUGGAGGGGACGG | 0.09
CCGCCUAACACUGCCAAUGGCGGUCCCAAGCCCGGAUAAAAGUGGAGGGGCCGG | 0.03
CCGCCUAACACUGCCAAUGUCGGUCCCAAGCCCGGAUAAAAGUGGAGGGGGAGG | 0.9
CCGCCUAACACUGCCAAUGUCGGUCCCAAGCCCGGAUAAAAGUGGAGGGGGUGG | 0.96
CCGCCUAACACUGCCAAUGUCGGUCCCAAGCCCGGAUAAAAGUGGAGGGGGGGG | 0.89
CCGCCUAACACUGCCAAUGUCGCUCCCAAGCCCGGAUAAAAGUGGAGGGGGCGG | 0.05
CCGCCUAACACUGCCAAUGUCGAUCCCAAGCCCGGAUAAAAGUGGAGGGGGCGG | 0.27
CCGCCUAACACUGCCAAUGUCGUUCCCAAGCCCGGAUAAAAGUGGAGGGGGCGG | 0.13
CCGCCUAACACUGCCAAUGGCGGUCCCAAGCCCGGAUAAAAGUGGAGGGAGCGG | 0.23
CCGCCUAACACUGCCAAUGGCGGUCCCAAGCCCGGAUAAAAGUGGAGGGCGCGG | 0.06
CCGCCUAACACUGCCAAUGGCGGUCCCAAGCCCGGAUAAAAGUGGAGGGUGCGG | 0.09
CCGCCUAACACUGCCAAUGUCGGUCCCAAGCCCGUAUAAAAGUGGAGGGGGCGG | 1
CCGCCUAACACUGCCAAUGUCGGUCCCAAGCCCGCAUAAAAGUGGAGGGGGCGG | 0.93
CCGCCUAACACUGCCAAUGUCGGUCCCAAGCCCGAAUAAAAGUGGAGGGGGCGG | 1
CCGCCUAACACUGCCAAUGUCGGUCCCAAGCCCGGAUAAAAAUGGAGGGGGCGG | 0.62
CCGCCUAACACUGCCAAUGUCGGUCCCAAGCCCGGAUAAAACUGGAGGGGGCGG | 0.22
CCGCCUAACACUGCCAAUGUCGGUCCCAAGCCCGGAUAAAAUUGGAGGGGGCGG | 0.1
CCGCCUAACACUGCCAAUGUCGGUCCCAAUCCCGGAUAAAAGUGGAGGGGGCGG | 0.04
CCGCCUAACACUGCCAAUGUCGGUCCCAAACCCGGAUAAAAGUGGAGGGGGCGG | 0.05
CCGCCUAACACUGCCAAUGUCGGUCCCAACCCCGGAUAAAAGUGGAGGGGGCGG | 0.06
CCGCCUAACACUGCCAAUGUCGGUCCCAAGCCAGGAUAAAAGUGGAGGGGGCGG | 0.11
CCGCCUAACACUGCCAAUGUCGGUCCCAAGCCGGGAUAAAAGUGGAGGGGGCGG | 0.07
CCGCCUAACACUGCCAAUGUCGGUCCCAAGCCUGGAUAAAAGUGGAGGGGGCGG | 0.77

Variant | self-cleavage
CCGCCUAACACUGCCAAUGUCGGUCCCAAGCCCGGAUAAAAGUUGAGGGGGCGG | 0.87
CCGCCUAACACUGCCAAUGUCGGUCCCAAGCCCGGAUAAAAGUCGAGGGGGCGG | 0.88
CCGCCUAACACUGCCAAUGUCGGUCCCAAGCCCGGAUAAAAGUAGAGGGGGCGG | 0.87
CCGCCUAACACUGCCAAUGUCGGUCCCAAGCCCGGAUAAAAGUGGAGGGGGCGG | 0.97
CCGCCUAACACUGCCAAUGGCGGUCCCAAGCCCGGACAAAAGUGGAGGGGGCGG | 0.19
CCGCCUAACACUGCCAAUGGCGGUCCCAAGCCCGGAAAAAAGUGGAGGGGGCGG | 0.2
CCGCCUAACACUGCCAAUGGCGGUCCCAAGCCCGGAGAAAAGUGGAGGGGGCGG | 0.19
CCGCCUAACACUGCCAAUGUUGGUCCCAAGCCCGGAUAAAAGUGGAGGGGGCGG | 1.05
CCGCCUAACACUGCCAAUGUGGGUCCCAAGCCCGGAUAAAAGUGGAGGGGGCGG | 0.26
CCGCCUAACACUGCCAAUGUAGGUCCCAAGCCCGGAUAAAAGUGGAGGGGGCGG | 0.87
CCGCCUAACACUGCCAAUGUCGGUCCCAAGCGCGGAUAAAAGUGGAGGGGGCGG | 0.13
CCGCCUAACACUGCCAAUGUCGGUCCCAAGCUCGGAUAAAAGUGGAGGGGGCGG | 0.15
CCGCCUAACACUGCCAAUGUCGGUCCCAAGCACGGAUAAAAGUGGAGGGGGCGG | 0.08
CCGCCUAACACUGCCAAUGUCGGUCGCAAGCCCGGAUAAAAGUGGAGGGGGCGG | 0.24
CCGCCUAACACUGCCAAUGUCGGUCUCAAGCCCGGAUAAAAGUGGAGGGGGCGG | 0.92
CCGCCUAACACUGCCAAUGUCGGUCACAAGCCCGGAUAAAAGUGGAGGGGGCGG | 0.08
CCGCCUAACACUGCCAAUGGCGGUCCCAAGCCCGGAUAAAAGUGGAGUGGGCGG | 0.03
CCGCCUAACACUGCCAAUGGCGGUCCCAAGCCCGGAUAAAAGUGGAGAGGGCGG | 0.03
CCGCCUAACACUGCCAAUGGCGGUCCCAAGCCCGGAUAAAAGUGGAGCGGGCGG | 0.04
CCGCCUAACACUGCCAAUGGCGGCCCCAAGCCCGGAUAAAAGUGGAGGGGGCGG | 0.11
CCGCCUAACACUGCCAAUGGCGGGCCCAAGCCCGGAUAAAAGUGGAGGGGGCGG | 0.05
CCGCCUAACACUGCCAAUGGCGGACCCAAGCCCGGAUAAAAGUGGAGGGGGCGG | 0.07
CCGCCUAACACCGCCAAUGGCGGUCCCAAGCCCGGAUAAAAGUGGAGGGGGCGG | 0.07
CCGCCUAACACGGCCAAUGGCGGUCCCAAGCCCGGAUAAAAGUGGAGGGGGCGG | 0.04
